The target of experiment [1] is Serine/threonine-protein kinase PLK1 (Homo sapiens, UniProt P53350). The experiment can be described thus: Inhibition of PLK1 in human HeLa cells lysate at 50 uM pre incubated for 15 mins followed by ATP acyl phosphate probe addition and measured after 10 mins by LC-MS/MS analysis relative to control. The class given is subcellular. The following applies: time 25.0 min.

For experiment [2], the target named is Microtubule-associated serine/threonine-protein kinase 3 (Homo sapiens, UniProt O60307). Description: Inhibition of MAST3 in human HeLa cells lysate at 2 uM pre incubated for 15 mins followed by ATP acyl phosphate probe addition and measured after 10 mins by LC-MS/MS analysis relative to control. The following applies: time 25.0 min. The class given is subcellular.
Microtubule-associated serine/threonine-protein kinase 3, sequence (O60307 whole entry): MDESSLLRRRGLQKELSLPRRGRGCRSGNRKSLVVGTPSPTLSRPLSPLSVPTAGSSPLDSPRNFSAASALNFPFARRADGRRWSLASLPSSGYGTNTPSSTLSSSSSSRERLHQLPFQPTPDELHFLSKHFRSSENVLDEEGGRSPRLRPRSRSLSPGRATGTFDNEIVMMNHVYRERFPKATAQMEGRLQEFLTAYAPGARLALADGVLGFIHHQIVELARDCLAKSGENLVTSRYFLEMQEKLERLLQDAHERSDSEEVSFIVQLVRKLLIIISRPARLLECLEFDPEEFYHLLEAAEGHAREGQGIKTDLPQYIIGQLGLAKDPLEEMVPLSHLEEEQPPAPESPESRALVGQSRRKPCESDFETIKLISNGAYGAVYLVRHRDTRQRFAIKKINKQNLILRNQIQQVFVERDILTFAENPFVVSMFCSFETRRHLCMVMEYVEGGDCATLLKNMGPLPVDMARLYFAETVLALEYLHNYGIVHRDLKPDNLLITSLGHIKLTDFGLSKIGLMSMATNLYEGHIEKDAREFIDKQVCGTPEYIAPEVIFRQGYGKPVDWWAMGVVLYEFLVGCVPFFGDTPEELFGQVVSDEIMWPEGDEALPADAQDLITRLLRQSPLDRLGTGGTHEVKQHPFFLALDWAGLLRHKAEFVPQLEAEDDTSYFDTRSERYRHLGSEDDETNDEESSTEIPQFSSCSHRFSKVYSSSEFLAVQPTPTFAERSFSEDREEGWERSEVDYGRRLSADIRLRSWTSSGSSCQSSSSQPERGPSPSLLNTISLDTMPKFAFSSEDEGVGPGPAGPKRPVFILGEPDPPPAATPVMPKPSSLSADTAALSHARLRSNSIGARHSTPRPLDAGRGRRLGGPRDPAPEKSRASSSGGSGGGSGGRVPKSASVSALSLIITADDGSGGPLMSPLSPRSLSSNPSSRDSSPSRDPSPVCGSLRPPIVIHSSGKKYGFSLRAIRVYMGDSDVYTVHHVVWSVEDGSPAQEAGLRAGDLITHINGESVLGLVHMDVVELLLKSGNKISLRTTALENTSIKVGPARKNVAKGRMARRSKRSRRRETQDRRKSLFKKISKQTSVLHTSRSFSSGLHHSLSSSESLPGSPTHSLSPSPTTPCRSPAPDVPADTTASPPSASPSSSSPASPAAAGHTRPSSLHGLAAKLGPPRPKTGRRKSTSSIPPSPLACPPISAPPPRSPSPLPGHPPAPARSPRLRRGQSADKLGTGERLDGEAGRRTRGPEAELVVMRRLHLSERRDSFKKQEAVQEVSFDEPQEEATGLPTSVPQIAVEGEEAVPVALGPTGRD

Experiment [3] deals with T1, Dual specificity mitogen-activated protein kinase kinase 4 (Homo sapiens) (UniProt P45985).
T1 sequence (whole entry): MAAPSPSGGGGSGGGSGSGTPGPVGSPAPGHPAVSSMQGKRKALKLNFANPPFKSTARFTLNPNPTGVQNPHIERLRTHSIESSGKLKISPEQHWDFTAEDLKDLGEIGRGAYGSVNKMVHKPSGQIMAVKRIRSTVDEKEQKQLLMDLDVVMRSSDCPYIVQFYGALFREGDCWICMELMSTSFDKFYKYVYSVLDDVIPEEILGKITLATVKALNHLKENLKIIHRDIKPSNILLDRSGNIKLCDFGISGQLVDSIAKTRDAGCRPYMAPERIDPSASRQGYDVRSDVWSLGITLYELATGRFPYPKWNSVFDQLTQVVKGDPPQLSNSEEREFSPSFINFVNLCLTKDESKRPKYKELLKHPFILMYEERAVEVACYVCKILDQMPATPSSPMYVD
The experiment can be described thus: Inhibition of MAP2K4 in human HeLa cells lysate at 2 uM pre incubated for 15 mins followed by ATP acyl phosphate probe addition and measured after 10 mins by LC-MS/MS analysis relative to control. The class given is subcellular. The following applies: time 25.0 min.

Experiment [4] concerns the target Mitogen-activated protein kinase 4 (Homo sapiens, UniProt P31152). Description: Inhibition of ERK4 in human HeLa cells lysate at 50 uM pre incubated for 15 mins followed by ATP acyl phosphate probe addition and measured after 10 mins by LC-MS/MS analysis relative to control. The following applies: time 25.0 min. The class given is subcellular.
Experiment [5] in a line: Inhibition of CDK5/PRKX/PRKY in human HeLa cells lysate at 2 uM pre incubated for 15 mins followed by ADP acyl phosphate probe addition and measured after 10 mins by LC-MS/MS analysis relative to control. The following applies: 25 min, condition cancer. Put shortly:
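KiNativ profiling in HeLa lysate (5 mg/mL total protein). Lysate incubated 15 min with inhibitor at 50, 10, 2, 0.8 or 0 μM. ATP or ADP acylphosphate probe then added (5 μM final) and reacted 10 min. Reaction stopped with urea and analysed by targeted MS, using up to four fragment ions per kinase peptide-probe conjugate. % inhibition taken against untreated lysate. Run in duplicate.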

Experiment [6] concerns the target Interferon-induced, double-stranded RNA-activated protein kinase (Homo sapiens, UniProt P19525). Description: Inhibition of PKR in human HeLa cells lysate at 2 uM pre incubated for 15 mins followed by ADP acyl phosphate probe addition and measured after 10 mins by LC-MS/MS analysis relative to control. The following applies: time 25.0 min. The class given is subcellular.

The target in experiment [7] is SRSF protein kinase 1 (Homo sapiens, UniProt Q96SB4). The experiment can be described thus: Inhibition of SRPK1 in human HeLa cells lysate at 2 uM pre incubated for 15 mins followed by ATP acyl phosphate probe addition and measured after 10 mins by LC-MS/MS analysis relative to control. The class given is subcellular. The following applies: time 25.0 min.
Experiment [8] addresses T1, Dual specificity mitogen-activated protein kinase kinase 4 (Homo sapiens). The experiment can be described thus: Inhibition of MAP2K4 in human HeLa cells lysate at 50 uM pre incubated for 15 mins followed by ADP acyl phosphate probe addition and measured after 10 mins by LC-MS/MS analysis relative to control. The class given is subcellular. The following applies: time 25.0 min.

The target in experiment [9] is T2, Phosphatidylinositol 5-phosphate 4-kinase type-2 alpha (Homo sapiens, UniProt P48426).
T2 sequence (P48426 whole entry): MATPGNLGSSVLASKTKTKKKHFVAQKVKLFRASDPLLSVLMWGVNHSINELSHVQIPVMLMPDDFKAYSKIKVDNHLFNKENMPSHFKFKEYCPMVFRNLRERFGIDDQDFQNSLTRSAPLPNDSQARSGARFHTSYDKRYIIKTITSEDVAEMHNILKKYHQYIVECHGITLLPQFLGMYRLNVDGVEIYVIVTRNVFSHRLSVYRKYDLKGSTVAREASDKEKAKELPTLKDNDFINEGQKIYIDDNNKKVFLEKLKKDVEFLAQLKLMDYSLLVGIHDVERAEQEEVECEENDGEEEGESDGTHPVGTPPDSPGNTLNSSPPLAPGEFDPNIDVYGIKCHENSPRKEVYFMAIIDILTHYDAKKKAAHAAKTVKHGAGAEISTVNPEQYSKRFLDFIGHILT
Description: Inhibition of PIP5K2A in human HeLa cells lysate pre incubated for 15 mins followed by ADP acyl phosphate probe addition and measured after 10 mins by LC-MS/MS analysis. The class given is subcellular.

The nature of experiment [10]: Inhibition of NEK6/7 in human HeLa cells lysate at 2 uM pre incubated for 15 mins followed by ATP acyl phosphate probe addition and measured after 10 mins by LC-MS/MS analysis relative to control. The following applies: 25 min, condition cancer.
Experiment [11] in a line: Inhibition of HGK/MINK/TNIK in human HeLa cells lysate at 50 uM pre incubated for 15 mins followed by ADP acyl phosphate probe addition and measured after 10 mins by LC-MS/MS analysis relative to control. The following applies: 25 min, condition cancer.
Experiment [12] addresses Serine/threonine-protein kinase ATR (Homo sapiens, UniProt Q13535). Description: Inhibition of ATR in human HeLa cells lysate pre incubated for 15 mins followed by ATP acyl phosphate probe addition and measured after 10 mins by LC-MS/MS analysis. The class given is subcellular. Put shortly: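 KiNativ-type profiling in HeLa lysate (5 mg/mL total protein). Lysate preincubated 15 min with inhibitor at 50, 10, 2, 0.8 or 0 μM, then ATP or ADP acylphosphate probe added (5 μM final) for 10 min. Reaction stopped with urea and analysed by targeted MS, using up to four fragment ions per kinase peptide-probe conjugate. % inhibition calculated against untreated lysate. Duplicate reactions.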

This note sets out measurements from ChEMBL document CHEMBL5661979, “Pharmacological inhibition of BMK1 suppresses tumor growth through promyelocytic leukemia protein” (Cancer Cell, 2010).

pIC50: −log10 of the molar value.

Serine/threonine-protein kinase PLK1, sequence (P53350 whole entry): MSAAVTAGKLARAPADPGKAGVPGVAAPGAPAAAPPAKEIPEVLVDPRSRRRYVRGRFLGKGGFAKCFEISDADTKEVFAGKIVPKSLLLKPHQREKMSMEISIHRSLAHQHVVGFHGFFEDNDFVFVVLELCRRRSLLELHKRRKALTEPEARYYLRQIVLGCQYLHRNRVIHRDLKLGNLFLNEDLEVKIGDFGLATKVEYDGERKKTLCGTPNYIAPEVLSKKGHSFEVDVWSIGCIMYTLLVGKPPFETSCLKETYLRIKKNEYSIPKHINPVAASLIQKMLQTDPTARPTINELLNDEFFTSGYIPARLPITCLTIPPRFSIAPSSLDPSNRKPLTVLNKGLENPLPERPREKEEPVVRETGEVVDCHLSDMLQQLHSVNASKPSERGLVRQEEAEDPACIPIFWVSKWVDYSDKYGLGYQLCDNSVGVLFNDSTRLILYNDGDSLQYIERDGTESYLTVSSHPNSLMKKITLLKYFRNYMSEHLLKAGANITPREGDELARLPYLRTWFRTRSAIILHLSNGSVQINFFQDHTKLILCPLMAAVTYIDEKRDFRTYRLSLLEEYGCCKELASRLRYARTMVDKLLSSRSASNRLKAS
Serine/threonine-protein kinase ATR, sequence (Q13535 whole entry, the tested form may be a part): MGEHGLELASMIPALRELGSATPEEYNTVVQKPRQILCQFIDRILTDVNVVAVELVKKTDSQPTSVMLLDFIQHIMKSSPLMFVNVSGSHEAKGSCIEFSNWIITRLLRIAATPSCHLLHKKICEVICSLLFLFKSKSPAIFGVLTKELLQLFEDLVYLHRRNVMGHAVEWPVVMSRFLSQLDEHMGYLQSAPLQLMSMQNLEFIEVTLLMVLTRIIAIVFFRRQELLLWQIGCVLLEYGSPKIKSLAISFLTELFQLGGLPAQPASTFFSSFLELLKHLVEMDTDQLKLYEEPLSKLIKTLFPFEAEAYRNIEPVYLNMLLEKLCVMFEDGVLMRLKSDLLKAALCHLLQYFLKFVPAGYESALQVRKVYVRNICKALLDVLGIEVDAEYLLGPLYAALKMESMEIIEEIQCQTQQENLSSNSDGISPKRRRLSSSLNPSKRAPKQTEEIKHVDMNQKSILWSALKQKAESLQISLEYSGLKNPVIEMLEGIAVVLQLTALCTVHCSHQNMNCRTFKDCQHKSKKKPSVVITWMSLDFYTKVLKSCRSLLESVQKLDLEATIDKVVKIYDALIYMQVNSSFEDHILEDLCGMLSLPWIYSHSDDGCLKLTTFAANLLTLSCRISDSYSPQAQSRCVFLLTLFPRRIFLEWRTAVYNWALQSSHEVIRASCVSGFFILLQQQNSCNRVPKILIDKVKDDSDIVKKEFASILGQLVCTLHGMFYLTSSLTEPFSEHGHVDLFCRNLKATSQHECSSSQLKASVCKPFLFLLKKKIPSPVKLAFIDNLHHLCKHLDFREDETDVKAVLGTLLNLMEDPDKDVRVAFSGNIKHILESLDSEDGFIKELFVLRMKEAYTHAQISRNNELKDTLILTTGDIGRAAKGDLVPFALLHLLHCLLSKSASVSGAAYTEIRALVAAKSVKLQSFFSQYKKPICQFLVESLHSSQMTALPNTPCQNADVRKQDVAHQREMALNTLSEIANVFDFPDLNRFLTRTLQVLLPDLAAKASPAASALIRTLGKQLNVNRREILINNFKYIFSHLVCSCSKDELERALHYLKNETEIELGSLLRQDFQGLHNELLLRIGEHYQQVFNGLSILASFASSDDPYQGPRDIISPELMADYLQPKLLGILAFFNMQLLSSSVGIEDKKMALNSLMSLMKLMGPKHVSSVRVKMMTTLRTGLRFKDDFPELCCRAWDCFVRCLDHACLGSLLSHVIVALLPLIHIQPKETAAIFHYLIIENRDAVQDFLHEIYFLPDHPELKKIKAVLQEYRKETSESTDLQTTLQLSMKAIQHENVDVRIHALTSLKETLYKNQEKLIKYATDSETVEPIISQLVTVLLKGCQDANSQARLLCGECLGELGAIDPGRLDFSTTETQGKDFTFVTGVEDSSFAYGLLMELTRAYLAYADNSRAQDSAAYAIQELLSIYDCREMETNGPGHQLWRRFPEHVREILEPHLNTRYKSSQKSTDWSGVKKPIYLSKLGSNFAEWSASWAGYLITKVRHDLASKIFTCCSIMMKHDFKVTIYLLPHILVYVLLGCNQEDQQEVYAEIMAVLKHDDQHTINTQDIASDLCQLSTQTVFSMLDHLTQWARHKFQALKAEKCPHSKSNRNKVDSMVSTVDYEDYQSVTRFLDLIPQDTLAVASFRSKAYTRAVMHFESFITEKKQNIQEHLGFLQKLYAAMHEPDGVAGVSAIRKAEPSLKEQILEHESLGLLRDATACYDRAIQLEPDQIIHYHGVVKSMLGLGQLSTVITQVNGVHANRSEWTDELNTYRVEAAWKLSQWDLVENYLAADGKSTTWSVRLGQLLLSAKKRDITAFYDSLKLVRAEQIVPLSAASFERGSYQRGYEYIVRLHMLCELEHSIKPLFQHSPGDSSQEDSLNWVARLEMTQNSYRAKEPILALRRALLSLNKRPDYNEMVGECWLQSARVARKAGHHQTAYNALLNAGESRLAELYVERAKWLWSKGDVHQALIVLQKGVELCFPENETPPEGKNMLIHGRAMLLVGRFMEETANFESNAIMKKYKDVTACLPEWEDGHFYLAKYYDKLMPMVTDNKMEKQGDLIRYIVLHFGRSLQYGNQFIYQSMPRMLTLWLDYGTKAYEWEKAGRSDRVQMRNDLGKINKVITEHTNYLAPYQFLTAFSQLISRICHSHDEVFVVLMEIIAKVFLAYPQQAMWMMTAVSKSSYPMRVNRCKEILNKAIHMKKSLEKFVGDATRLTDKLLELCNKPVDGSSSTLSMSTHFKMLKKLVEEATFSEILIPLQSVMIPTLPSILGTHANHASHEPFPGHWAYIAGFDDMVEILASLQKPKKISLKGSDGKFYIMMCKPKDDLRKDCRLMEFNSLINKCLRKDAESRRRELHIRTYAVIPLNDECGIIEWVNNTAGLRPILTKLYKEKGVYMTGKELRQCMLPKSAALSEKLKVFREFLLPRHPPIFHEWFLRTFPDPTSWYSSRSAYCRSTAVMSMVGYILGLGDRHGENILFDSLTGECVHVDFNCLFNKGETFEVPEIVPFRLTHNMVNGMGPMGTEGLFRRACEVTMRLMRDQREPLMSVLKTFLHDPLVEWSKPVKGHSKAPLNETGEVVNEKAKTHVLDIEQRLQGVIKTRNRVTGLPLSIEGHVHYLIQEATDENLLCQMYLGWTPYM
Mitogen-activated protein kinase 4, sequence (P31152 whole entry): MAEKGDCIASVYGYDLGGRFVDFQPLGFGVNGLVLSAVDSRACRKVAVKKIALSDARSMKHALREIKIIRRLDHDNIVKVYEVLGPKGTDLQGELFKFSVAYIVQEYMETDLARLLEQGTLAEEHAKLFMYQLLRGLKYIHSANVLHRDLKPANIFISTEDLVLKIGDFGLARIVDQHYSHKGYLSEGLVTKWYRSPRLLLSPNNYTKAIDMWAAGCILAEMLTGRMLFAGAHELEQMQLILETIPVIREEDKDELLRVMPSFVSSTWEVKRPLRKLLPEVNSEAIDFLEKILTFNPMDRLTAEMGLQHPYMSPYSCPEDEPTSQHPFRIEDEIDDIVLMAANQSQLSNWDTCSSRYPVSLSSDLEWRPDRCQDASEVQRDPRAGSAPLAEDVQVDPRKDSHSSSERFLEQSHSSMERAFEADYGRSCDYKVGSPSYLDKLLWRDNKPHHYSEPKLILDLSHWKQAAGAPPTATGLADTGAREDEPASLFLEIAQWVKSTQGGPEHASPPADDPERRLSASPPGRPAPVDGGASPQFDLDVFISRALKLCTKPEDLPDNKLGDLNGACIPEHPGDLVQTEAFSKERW

On to `CCOc1cc(N2CCC(O)CC2)ccc1Nc1ncc2c(n1)N(C)c1ccccc1C(=O)N2C`, for which the inhibition in experiment [1] is -6.5%; in experiment [2] it was 2%; in experiment [3] it was 4.8%; in experiment [4], 28.7%; in experiment [6] it was 8.4%; in [7], -2%. For the same compound, the inhibition in experiment [8] was found to be 3.1%. The inhibition at 2 µM in experiment [5] is 9.4%; in experiment [10] it was -4.1%. Besides, the pIC50 in [9] and in experiment [12] was under 4.30 throughout. Besides, the inhibition at 50 µM in experiment [11] is -31.5%.

In general, inhibition refers to the change of the read-out against control, counted positive when it falls. What is called pIC50 is −log10 of the IC50, conventionally taken in molar units. Read a low pIC50 as a high IC50.
